# Hits are enriched below; roughly 2.2% of the tested compounds scored in any of these assays.
# TRAIL sens C8 = sensitizes caspase-8 expressing cells to TRAIL; NB7+C8 cells + TRAIL, ATPlite viability luminescence; inhibition (viability loss, TRAIL sensitization), % at 10 µM; actives 1% (n = 360,000); AID 624354;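 active = compounds causing at least 50% loss of cell viability in the single-dose screen, relative to plate controls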
# PKD1 kinase inh = inhibitors of human PKD1 kinase; Q15139; PKD1 kinase fluorescence polarization assay; inhibition, % (no concentration beside the values); actives 0.056% (n = 200,000); AID 797; in the data active = inhibition above about 50%
# FLuc stim CS = firefly luciferase counter-screen for stimulation assays; P08659; ATPlite luciferase biochemical, luminescence, 10 min; 0 = ATP-free wells, 1 = DMSO control; activation factor at 10 µM; 200,000 tested, under 10 active; AID 1027;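 active = luciferase activation factor, scaled between plate controls, of at least 2 with compound at 10 µM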
# Target sequence (P08659 whole entry, looked up): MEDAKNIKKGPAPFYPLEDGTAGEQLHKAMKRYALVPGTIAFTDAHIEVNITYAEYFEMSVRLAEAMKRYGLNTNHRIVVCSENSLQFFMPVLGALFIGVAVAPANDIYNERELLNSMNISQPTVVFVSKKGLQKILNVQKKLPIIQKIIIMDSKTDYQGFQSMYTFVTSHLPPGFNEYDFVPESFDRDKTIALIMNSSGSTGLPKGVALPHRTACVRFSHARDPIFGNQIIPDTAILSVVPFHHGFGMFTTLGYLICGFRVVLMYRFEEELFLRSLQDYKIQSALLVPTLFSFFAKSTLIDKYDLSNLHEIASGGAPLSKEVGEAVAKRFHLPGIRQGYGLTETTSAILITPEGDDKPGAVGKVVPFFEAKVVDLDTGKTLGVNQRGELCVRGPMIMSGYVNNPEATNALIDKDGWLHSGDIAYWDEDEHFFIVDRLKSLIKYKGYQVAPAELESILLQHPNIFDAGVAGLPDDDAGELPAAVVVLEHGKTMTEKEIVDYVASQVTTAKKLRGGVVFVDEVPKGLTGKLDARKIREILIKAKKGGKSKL
#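 System: Luciferase/luciferin detection reagent, cell-free biochemical luciferase assay | Medium: PBS buffer for ATP | Dosing: Test compounds dosed from 2 mM stocks in 100% DMSO | Timing: 10 min at ambient temperature | Signal: Luminescence measurement of luciferase light output | Evaluation: Luciferase activation, seen as luminescence increase over controls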
# PPC-1+TRAIL kill = PPC-1 cancer cell killing with TRAIL present. cell killing (% activity), % at 4 µM or 5 µM. actives 0.41% (n = 220,000). AID 1443. PPC-1 cells + TRAIL, ATPLite viability luminescence;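 active = cell killing above 50% in the first pass at 4 µM, then a duplicate retest at 5 µM averaging 50% or more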;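 also: plate controls were cells with TRAIL plus DMSO for no effect and medium-only wells lacking cells for full effect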
# Wee1 stabilizer = human Wee1 degradation inhibition, primary screen; HeLa Luc-Wee1K328M stability, luciferase luminescence; 100% = proteasome inhibitor MG132 effect; P30291; reporter increase, % at 5 µM; actives 1.2% (n = 220,000);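 active = activation above the mean of all tested compounds plus 3 SD, set per screening run, cut at about 8.8% in these data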;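 also: cells exposed to compound for 20 h before luminescence read; 0% = DMSO alone and 100% = MG132 at 30 µM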
# FLuc inh counter = counter-screen for luciferase assay inhibitors: firefly luciferase inhibition; P08659; ATPLite firefly luciferase biochemical luminescence, 10 min; inhibition, % at 10 µM; actives 1.5% (n = 200,000);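 active = inhibition above about 50% when tested at 10 µM, limit read from the data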
# PPC1 cytotox = PPC-1 cell cytotoxicity; shares compounds with PPC-1+TRAIL kill; PPC-1 viability, ATPlite luminescence, overnight; cytotoxicity, % at 5 µM; actives 50% (n = 1,200); AID 1447;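 active = reconfirmed compounds whose average cytotoxicity reaches 50% or more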;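 also: 0% = DMSO-treated cells and 100% = wells holding medium but no cells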
# The depositor's hits bear a star; / = no result given.
SMILES,TRAIL sens C8,PKD1 kinase inh,FLuc stim CS,PPC-1+TRAIL kill,Wee1 stabilizer,FLuc inh counter,PPC1 cytotox
Cc1ccc(S(=O)(=O)NCc2ccccc2)cc1C(=O)NCc1ccncc1,-22,/,/,/,/,/,/
O=C(Nc1cc([N+](=O)[O-])ccc1C(=O)NCCN1CCOCC1)c1ccccc1,0,/,/,/,/,/,/
CN(C)c1ccc(/C=C/c2ccc3ccccc3n2)cc1,89*,/,/,92*,-5,/,92*
COc1ccc(Cl)cc1NC(=O)c1noc(C)c1[N+](=O)[O-],-17,/,/,/,/,/,/
O=C(Nc1nccs1)c1cn2ccccc2n1,40,/,/,61*,-1,/,59*
CCc1nn2cc(-c3ccccc3)nc2s1,71*,-20,0.1,58*,0,89*,57*
O=C(CN1C(=O)c2ccccc2S1(=O)=O)c1cccc(Br)c1,49,/,/,/,/,/,/
CC(=O)c1nn(-c2cccc(Br)c2)cc1C(=O)c1ccccc1,-2,-1,1.1,2,7,-6,4
C=CCn1c(SCC(=O)NC(=O)NC)nnc1C1CCCCC1,7,3,1,4,-3,-3,/
Cc1ccc(NC(=O)c2cc3ccccc3o2)cc1S(=O)(=O)N(C)C,67*,-1,0.3,49,3,72*,46
CCC(C)c1ccc(-c2cc(C(=O)OCC(=O)Nc3cc(C)on3)c3ccccc3n2)cc1 (stereo not given),83*,4,0.8,83*,2,18,80*
COc1cc(NC(=O)c2ccccc2)ccc1NC(=O)c1cc2ccccc2o1,8,/,/,/,/,/,/
CCCn1c(N)c(C(=O)CSc2nnc(Cc3ccccc3)o2)c(=O)n(C)c1=O,4,-6,1,13,-3,-1,8
C[C@H](NC(=O)c1nc[nH]c1C(=O)N[C@@H](CCCCNC(=O)OC(C)(C)C)C(=O)OC(C)(C)C)C(=O)OCc1ccccc1,23,/,/,/,/,/,/
COc1ccc(OCC(=O)N/N=C(\C)c2cccs2)cc1,-11,/,/,15,0,/,/
S=c1[nH]ncn1/N=C/c1ccc(N2CCOCC2)cc1,51*,0,0.1,62*,0,87*,64*
Nc1nc(Nc2cccc(F)c2)nc2ccccc12,27,9,0.4,28,3,57*,29
CCOC(=O)CNc1c(-c2ccc(O)cc2)nc2ccc(Cl)cn12,4,5,0.9,-10,0,10,-14
Cc1cccc(/C=N/Nc2ccc3ccccc3n2)c1,85*,2,0.1,71*,4,91*,72*
CCOc1ccc(N2C(=O)Nc3ccccc3C2(O)C(=O)NCc2ccc3c(c2)OCO3)cc1 (stereo not given),10,0,1,15,-4,-5,/
COc1cc(SC)ccc1C(=O)Nc1nccs1,80*,7,0.1,67*,-1,92*,69*
O=C(CN1C(=O)c2ccccc2S1(=O)=O)c1ccc2c(c1)OCCO2,85*,/,/,84*,-6,/,82*
Nc1ccc[n+](CC(=O)c2ccccc2)c1,-16,/,/,/,/,/,/
CC(=O)N/C(=C\c1ccccc1)C(=O)OCC(=O)Nc1cc(S(=O)(=O)N(C)C)ccc1C,-10,/,/,/,/,/,/
O=C(N/N=C/c1c(Cl)[nH]c2ccccc12)c1ccc2c(c1)OCCO2,66*,/,/,65*,0,/,64*
SMILES,TRAIL sens C8,PKD1 kinase inh,FLuc stim CS,PPC-1+TRAIL kill,Wee1 stabilizer,FLuc inh counter,PPC1 cytotox
Cc1nc(SCC(=O)N2CCN(c3ccccn3)CC2)c(C#N)c(C)c1C,-1,/,/,/,/,/,/
Cc1ccccc1-c1cc2c(nn1)-c1ccccc1C2=O,55*,-4,0.2,38,-3,77*,46
O=C(c1ccc(CSc2nc3ccncc3[nH]2)cc1)N1CCCCCC1,81*,/,/,81*,-3,/,83*
CC(=O)N(C)C1=C(N2CCOCC2)C(=O)c2ccccc2C1=O,90*,-11,1,24,-5,1,27
CC(C)Cn1c(SCC(=O)NCc2ccc(Cl)cc2)nnc1-c1cccc(S(=O)(=O)N2CCOCC2)c1,-1,-7,1,0,2,-4,1
CN(C)c1ccc(-c2cc([C@H]3[C@@H]4C=CCC[C@@]4(C)C(=O)N3Cc3ccccc3)ccc2F)cc1,6,/,/,9,/,/,/
O=C(Cc1cccs1)Nc1ccc(Cl)cc1,-6,4,0.9,3,2,5,2
O=C(Nn1cnnc1)c1ccc(Cl)cc1,10,/,/,/,/,/,/
O=C(O)c1cn(Cc2ccccc2Cl)c2ccc(S(=O)(=O)N3CCOCC3)cc2c1=O,-5,4,1,12,-2,-3,/
CC1(C)CC(=O)C2=C(C1)OC(N)=C(C#N)C2c1ccccc1OC(=O)N1CCOCC1 (stereo not given),2,-9,1,6,2,-5,19
COc1cccc(-c2nc(-c3ccccn3)no2)c1,/,-1,0.1,76*,-5,93*,81*
O=C(Nc1nc(=O)c2ccccc2s1)c1ccccc1,34,7,0.4,26,-1,60*,33
CCOC(=O)c1c(NC(=O)c2cc(-c3cccc(O)c3)on2)sc(C(C)=O)c1C,41,-7,1,-4,-1,-4,/
CCOc1ccc2oc(-c3ccccc3)c(C(=O)N(C)C)c2c1,-3,-11,1,25,7,-1,/
Cc1cccc(C(=O)NCCC(=O)Nc2ccc(C#N)cc2)c1,-9,/,/,/,/,/,/
COC(=O)c1cccc(S(=O)(=O)N2CCC(n3nnc4cc(F)ccc43)CC2)c1,-1,2,1,10,-3,-1,24
COc1ccc(N/C(=N\c2nc(C)cc(C)n2)NC(=O)C(C)C)cc1OC,-5,-4,1.1,-10,1,-10,-17
COc1ccc(C(=O)Nc2ccc(C3(C#N)CCCC3)cc2)cc1,30,5,0.8,9,-2,19,/
COC(=O)c1ccc(NC(=O)c2nc(S(=O)(=O)Cc3cccc(C)c3)ncc2Cl)cc1,43,/,/,/,/,/,/
COC(=O)c1ccccc1NC(=O)COC(=O)C1CCCCC1,-3,/,/,9,-2,/,/
COc1ccc(-n2ccnc2SCC(=O)NC2CCCC2)c(OC)c1,2,5,1,-28,2,-5,/
Cc1cc(=O)[nH]c2nnc(SCC(=O)N3CC(C)OC(C)C3)n12 (stereo not given),-17,/,/,/,/,/,/
Cc1ccc(S(=O)(=O)NCC(=O)NC2CCCC2)cc1,-3,0,1.1,/,-2,-11,/
O=C(NCc1cccnc1)C1CCCN(S(=O)(=O)c2ccccc2)C1 (stereo not given),16,2,1,7,0,2,9
Cc1ccc(CN2CCN(CC3CC4C=CC3C4)CC2)cc1 (stereo not given),-10,-2,1,0,2,-5,7
CCCCCCCCN1C(=O)[C@H](CC(=O)N2CCCCC2)C[C@@]2(C(=O)OCC)CCCC=C12,-5,/,/,/,/,/,/
COc1ccc2nc(-c3ccccn3)[nH]c2c1,40,/,/,/,/,/,/

# Screening data as filed in PubChem BioAssay.
